We go through two compounds from ChEMBL document CHEMBL3425488, “Novel histone deacetylase inhibitors induce growth arrest, apoptosis, and differentiation in sarcoma cancer stem cells” (J Med Chem, 2015).

One assay concerns RD. Description: Cytotoxicity against human RD cells assessed as cell viability at 10 to 100 uM after 72 hrs by MTT assay. The class given is functional, cell-based.
The test system of another assay is A204. Description: Cytotoxicity against human A204 cells assessed as cell viability at 10 to 100 uM after 72 hrs by MTT assay. The format is functional, cell-based. On the technique in general: Tetrazolium dyes change colour on reduction, which living cells bring about.
The next assay deals with MG-63. Description: Cytotoxicity against human MG63 cells assessed as cell viability at 10 to 100 uM after 72 hrs by MTT assay. The class given is functional, cell-based. In a few lines: (§1)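 Sarcosphere-derived CSC cultures exposed 72 h to concentrations from 100 μM down to 0.1 μM. Viability compared with DMSO-only treated cells. IC50 calculated by linear regression.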

The subject of another assay is HOS. In words: Cytotoxicity against HOS cells assessed as cell viability at 10 to 100 uM after 72 hrs by MTT assay. The format is functional, cell-based. Particulars: Homo sapiens.
The subject of another assay is A673. Description: Cytotoxicity against human A673 cells assessed as cell viability at 10 to 100 uM after 72 hrs by MTT assay. The class given is functional, cell-based. The procedure, abridged: as §1
The next assay deals with SK-ES1. Description: Cytotoxicity against human SK-ES-1 cells assessed as cell viability at 10 to 100 uM after 72 hrs by MTT assay. The class given is functional, cell-based. The procedure, abridged: as §1
Assay [1] is described as follows: Cytotoxicity against human SK-ES-1 cells assessed as inhibition of cell viability after 72 hrs by MTT assay. The class given is functional, SK-ES1. The procedure, abridged:
(§2)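 Stem-like cells were taken from sarcosphere cultures and exposed for 72 h to concentrations from 100 μM down to 0.1 μM. Viability was compared with cells given DMSO vehicle alone. IC50 was calculated by linear regression of the dose-response curves.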

The nature of assay [2]: Cytotoxicity against human MG63 cells assessed as inhibition of cell viability after 72 hrs by MTT assay. The format is functional, MG-63. In a few lines:
as §2

Structures are written as SMILES. Active and inactive are the calls of the source. The calls are words filed in the database; no cut-off is given here.

With `O=c1nc2oc3ccc4ccccc4c3cc-2c(=O)n1-c1ccccc1`, the outcome in the assay with RD, in the assay on A204, in the assay on MG-63, with HOS, with A673 and with SK-ES1 was Active.
Take `Cn1c(/C=C/C(=O)NO)ccc1/C=C/C(=O)c1cccc(F)c1`: the INH is 50.7 µM in assay [1] and 38.3 µM in assay [2].
